Source: ChEMBL document CHEMBL2311296, “Discovery of a potent and isoform-selective targeted covalent inhibitor of the lipid kinase PI3Kα” (J Med Chem, 2013)
Active and inactive are the calls of the source. No cut-off for these calls is given here.

Tests used:
SK-OV-3 = assay: Growth inhibition of human SKOV3 cells assessed as cell viability after 96 hrs by Cell Titre Glo assay; format: functional; details: SK-OV-3, 96 h
[1] = target: Phosphatidylinositol 4,5-bisphosphate 3-kinase catalytic subunit alpha isoform (Homo sapiens) (UniProt P42336); details: SK-OV-3, 1 to 1000 nM
Sequence of Phosphatidylinositol 4,5-bisphosphate 3-kinase catalytic subunit alpha isoform (Homo sapiens) (P42336 whole entry, canonical isoform): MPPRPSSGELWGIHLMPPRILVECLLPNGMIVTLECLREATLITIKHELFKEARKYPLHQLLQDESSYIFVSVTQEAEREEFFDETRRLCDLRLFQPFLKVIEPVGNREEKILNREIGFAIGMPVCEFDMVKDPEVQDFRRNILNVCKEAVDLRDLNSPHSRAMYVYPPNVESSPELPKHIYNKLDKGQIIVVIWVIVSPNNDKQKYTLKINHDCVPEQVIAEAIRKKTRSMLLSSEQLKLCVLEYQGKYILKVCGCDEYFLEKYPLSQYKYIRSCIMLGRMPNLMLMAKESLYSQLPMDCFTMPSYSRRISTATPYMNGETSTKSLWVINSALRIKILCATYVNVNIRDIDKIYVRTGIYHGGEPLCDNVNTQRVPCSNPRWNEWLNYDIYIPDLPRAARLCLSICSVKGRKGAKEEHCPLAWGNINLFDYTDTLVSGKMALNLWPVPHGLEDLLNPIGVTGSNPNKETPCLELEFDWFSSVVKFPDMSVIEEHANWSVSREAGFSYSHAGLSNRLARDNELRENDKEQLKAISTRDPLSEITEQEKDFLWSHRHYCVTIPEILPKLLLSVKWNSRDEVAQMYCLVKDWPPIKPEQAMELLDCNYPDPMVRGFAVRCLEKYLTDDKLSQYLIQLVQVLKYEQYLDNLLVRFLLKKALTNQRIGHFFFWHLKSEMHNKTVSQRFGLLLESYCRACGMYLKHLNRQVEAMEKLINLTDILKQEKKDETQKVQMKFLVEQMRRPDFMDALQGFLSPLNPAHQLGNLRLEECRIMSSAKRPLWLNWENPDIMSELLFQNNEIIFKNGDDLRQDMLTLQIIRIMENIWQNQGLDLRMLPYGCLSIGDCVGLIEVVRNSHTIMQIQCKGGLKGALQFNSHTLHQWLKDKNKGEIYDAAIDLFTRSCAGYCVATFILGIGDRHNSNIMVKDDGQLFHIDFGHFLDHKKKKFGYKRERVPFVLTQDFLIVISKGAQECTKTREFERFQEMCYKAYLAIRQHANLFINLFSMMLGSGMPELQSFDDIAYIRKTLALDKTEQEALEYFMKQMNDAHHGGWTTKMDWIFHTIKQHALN

[2] = target: Phosphatidylinositol 4,5-bisphosphate 3-kinase catalytic subunit alpha isoform (Homo sapiens) (UniProt P42336); details: SK-OV-3, 500 nM
MCF7 = assay: Growth inhibition of human MCF7 cells assessed as cell viability after 96 hrs by Cell Titre Glo assay; format: functional; details: MCF7, 96 h
[3] = target: T1, Phosphatidylinositol 4,5-bisphosphate 3-kinase catalytic subunit beta isoform (Homo sapiens, UniProt P42338); assay: Binding affinity to human PI3Kbeta after 1 hr by MALDI TOF/TOF mass spectrometry
How it was run: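 Compound incubated with recombinant PI3K isoform enzyme at a 10:1 compound-to-enzyme molar ratio, room temperature, 1 h; covalent adduct formation read by mass spectrometry.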

[4] = target: Phosphatidylinositol 4-kinase alpha (Homo sapiens, UniProt P42356); assay: Inhibition of PI4Kalpha (unknown origin) by ADP-GLO assay
How it was run: (§1)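 Reaction Biology panel using ADP-Glo format at 10 μM ATP. Substrate was sphingosine for SPHK1 and SPHK2, and phosphatidylinositol for the other enzymes.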

Mus musculus [5] = assay: In vivo inhibition of PI3Kalpha in nude nu/nu mouse assessed as free P110alpha levels at 100 mg/kg, ip qd administered for 5 consecutive days measured 1 to 4 hrs post last dose by immunoblot method; format: functional, organism-based; parameters: dose 100 mg/kg
How it was run: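 Female nu/nu mice (n = 3/group) dosed ip at 100 mg/kg once daily for 5 days. Spleens harvested 1, 4 and 24 h after the last dose and homogenized. Lysate (150 μg protein) incubated with a biotinylated covalent probe at 1 μM for 1 h at RT, then immunoprecipitated with anti-p110α overnight at 4 °C. Immunoblot: streptavidin signal normalized to total p110α, expressed as % of vehicle.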

[6] = target: T1, Phosphatidylinositol 4,5-bisphosphate 3-kinase catalytic subunit beta isoform; assay: Inhibition of PI3Kbeta (unknown origin) by HTRF assay
How it was run: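 PI3Kβ tested in a 10-concentration curve, 3-fold serial dilution starting at 1 μM, at 10 μM ATP. Substrate phosphatidylinositol 4,5-bisphosphate, HTRF read-out. Value reported as apparent IC50 from an end-point assay.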

[7] = target: Phosphatidylinositol 4,5-bisphosphate 3-kinase catalytic subunit alpha isoform (Homo sapiens) (UniProt P42336); details: SK-OV-3, 500 nM; remark: listed apart in the source
[8] = target: Phosphatidylinositol 4-kinase beta (Homo sapiens, UniProt Q9UBF8); assay: Inhibition of PI4Kbeta (unknown origin) by ADP-GLO assay; how it was run: as §1
Sequence of Phosphatidylinositol 4-kinase beta (Q9UBF8 whole entry): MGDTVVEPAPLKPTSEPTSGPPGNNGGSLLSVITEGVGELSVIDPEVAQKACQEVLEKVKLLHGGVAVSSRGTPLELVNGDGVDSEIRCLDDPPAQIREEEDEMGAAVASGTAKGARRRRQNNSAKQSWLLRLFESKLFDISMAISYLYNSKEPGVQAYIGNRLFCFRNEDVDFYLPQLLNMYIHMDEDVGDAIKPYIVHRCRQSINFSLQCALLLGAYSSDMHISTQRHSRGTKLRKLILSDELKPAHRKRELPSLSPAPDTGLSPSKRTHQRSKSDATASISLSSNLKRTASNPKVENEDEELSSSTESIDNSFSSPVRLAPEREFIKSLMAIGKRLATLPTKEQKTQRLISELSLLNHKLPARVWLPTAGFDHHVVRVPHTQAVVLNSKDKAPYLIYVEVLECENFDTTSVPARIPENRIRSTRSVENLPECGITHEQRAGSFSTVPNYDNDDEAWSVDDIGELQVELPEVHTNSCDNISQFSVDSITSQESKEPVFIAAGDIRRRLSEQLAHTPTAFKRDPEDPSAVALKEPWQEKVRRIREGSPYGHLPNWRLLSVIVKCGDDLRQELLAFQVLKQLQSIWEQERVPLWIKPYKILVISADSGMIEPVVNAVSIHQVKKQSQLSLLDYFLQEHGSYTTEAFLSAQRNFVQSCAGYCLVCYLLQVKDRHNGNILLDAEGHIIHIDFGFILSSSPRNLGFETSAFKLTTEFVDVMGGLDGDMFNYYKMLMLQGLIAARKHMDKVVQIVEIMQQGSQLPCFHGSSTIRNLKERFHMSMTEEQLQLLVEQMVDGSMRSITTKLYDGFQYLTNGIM

Sphingosine kinase 1 = Sphingosine kinase 1 (Homo sapiens, UniProt Q9NYA1); assay: Inhibition of SPHK1 (unknown origin) by ADP-GLO assay; how it was run: as §1
Sequence of Sphingosine kinase 1 (Q9NYA1 whole entry): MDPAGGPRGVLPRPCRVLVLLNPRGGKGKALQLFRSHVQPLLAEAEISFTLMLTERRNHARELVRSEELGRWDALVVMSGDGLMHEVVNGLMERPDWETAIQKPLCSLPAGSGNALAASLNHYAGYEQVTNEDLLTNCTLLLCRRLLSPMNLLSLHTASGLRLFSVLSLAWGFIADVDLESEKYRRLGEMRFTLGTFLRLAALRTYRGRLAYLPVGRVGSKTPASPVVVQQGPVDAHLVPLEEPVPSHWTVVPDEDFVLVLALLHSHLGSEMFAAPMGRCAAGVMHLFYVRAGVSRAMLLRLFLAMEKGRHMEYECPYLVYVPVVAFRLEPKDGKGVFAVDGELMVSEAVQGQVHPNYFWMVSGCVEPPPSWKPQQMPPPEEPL

Plasma = assay: Plasma protein binding in human albumin-depleted plasma after 1 to 3 hrs by MALDI TOF/TOF mass spectrometry; format: ADME, cell-free
How it was run: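 Human plasma albumin-depleted, not fully, and diluted to 1 mg/mL. A 10 mM DMSO compound stock diluted 1:10 into it; incubated at 37 °C for 1 or 3 h. Samples desalted on C4 tips and analysed by MALDI TOF/TOF (sinapinic acid matrix, ovalbumin internal standard) for mass shifts.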

Mus musculus [9] = assay: In vivo inhibition of PI3Kalpha in nude nu/nu mouse spleen assessed as inhibition of Akt Ser473 phosphorylation at 100 mg/kg, ip qd administered for 5 consecutive days measured 1 to 4 hrs post last dose by immunoblotting method; format: functional, organism-based; parameters: dose 100 mg/kg
How it was run: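 Female nu/nu mice (n = 3/group) dosed ip at 100 mg/kg once daily for 5 days. Spleens collected 1, 4 and 24 h post last dose, frozen, then homogenized in extraction buffer with protease and phosphatase inhibitors. Lysates immunoblotted for P-Akt Ser473.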

[10] = target: Phosphatidylinositol 4,5-bisphosphate 3-kinase catalytic subunit gamma isoform (Homo sapiens, UniProt P48736); assay: Inhibition of PI3Kgamma (unknown origin) by HTRF assay
Sequence of Phosphatidylinositol 4,5-bisphosphate 3-kinase catalytic subunit gamma isoform (P48736 whole entry, canonical isoform): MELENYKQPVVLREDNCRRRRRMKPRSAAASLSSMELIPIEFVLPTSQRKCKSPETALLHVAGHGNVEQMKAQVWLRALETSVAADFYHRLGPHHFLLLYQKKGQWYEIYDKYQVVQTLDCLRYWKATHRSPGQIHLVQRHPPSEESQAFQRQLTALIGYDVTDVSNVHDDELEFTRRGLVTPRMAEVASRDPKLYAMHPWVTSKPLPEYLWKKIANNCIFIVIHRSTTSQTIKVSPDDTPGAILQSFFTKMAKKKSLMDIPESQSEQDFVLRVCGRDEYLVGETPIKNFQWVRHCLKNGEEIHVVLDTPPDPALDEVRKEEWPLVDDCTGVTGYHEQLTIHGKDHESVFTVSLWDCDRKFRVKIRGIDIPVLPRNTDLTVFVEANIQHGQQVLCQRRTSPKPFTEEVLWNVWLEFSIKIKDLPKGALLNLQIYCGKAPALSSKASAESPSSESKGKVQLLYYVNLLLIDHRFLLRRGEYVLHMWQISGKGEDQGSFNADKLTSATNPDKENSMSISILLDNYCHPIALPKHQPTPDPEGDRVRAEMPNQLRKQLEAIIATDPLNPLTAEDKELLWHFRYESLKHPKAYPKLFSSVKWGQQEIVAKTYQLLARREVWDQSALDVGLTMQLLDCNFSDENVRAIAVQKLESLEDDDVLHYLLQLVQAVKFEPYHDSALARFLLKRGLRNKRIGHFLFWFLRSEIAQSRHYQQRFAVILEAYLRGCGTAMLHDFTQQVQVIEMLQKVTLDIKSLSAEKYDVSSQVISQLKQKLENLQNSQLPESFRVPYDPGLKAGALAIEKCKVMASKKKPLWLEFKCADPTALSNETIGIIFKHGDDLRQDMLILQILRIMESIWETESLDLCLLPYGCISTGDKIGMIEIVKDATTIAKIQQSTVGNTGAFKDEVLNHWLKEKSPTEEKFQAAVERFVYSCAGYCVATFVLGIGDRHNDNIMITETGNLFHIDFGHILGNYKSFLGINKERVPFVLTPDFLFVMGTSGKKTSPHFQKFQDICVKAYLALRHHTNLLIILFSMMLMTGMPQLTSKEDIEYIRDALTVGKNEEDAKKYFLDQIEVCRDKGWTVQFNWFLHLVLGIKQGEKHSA
How it was run: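 Contract lab panel, end-point HTRF format with phosphatidylinositol 4,5-bisphosphate as substrate and 10 μM ATP. Ten-point curve, 3-fold serial dilutions starting at 1 μM. Reported as an apparent IC50 (IC50App).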

[11] = target: T2, Phosphatidylinositol 4,5-bisphosphate 3-kinase catalytic subunit delta isoform (Homo sapiens, UniProt O00329); assay: Inhibition of PI3Kdelta (unknown origin) by HTRF assay
T2 sequence (O00329 whole entry): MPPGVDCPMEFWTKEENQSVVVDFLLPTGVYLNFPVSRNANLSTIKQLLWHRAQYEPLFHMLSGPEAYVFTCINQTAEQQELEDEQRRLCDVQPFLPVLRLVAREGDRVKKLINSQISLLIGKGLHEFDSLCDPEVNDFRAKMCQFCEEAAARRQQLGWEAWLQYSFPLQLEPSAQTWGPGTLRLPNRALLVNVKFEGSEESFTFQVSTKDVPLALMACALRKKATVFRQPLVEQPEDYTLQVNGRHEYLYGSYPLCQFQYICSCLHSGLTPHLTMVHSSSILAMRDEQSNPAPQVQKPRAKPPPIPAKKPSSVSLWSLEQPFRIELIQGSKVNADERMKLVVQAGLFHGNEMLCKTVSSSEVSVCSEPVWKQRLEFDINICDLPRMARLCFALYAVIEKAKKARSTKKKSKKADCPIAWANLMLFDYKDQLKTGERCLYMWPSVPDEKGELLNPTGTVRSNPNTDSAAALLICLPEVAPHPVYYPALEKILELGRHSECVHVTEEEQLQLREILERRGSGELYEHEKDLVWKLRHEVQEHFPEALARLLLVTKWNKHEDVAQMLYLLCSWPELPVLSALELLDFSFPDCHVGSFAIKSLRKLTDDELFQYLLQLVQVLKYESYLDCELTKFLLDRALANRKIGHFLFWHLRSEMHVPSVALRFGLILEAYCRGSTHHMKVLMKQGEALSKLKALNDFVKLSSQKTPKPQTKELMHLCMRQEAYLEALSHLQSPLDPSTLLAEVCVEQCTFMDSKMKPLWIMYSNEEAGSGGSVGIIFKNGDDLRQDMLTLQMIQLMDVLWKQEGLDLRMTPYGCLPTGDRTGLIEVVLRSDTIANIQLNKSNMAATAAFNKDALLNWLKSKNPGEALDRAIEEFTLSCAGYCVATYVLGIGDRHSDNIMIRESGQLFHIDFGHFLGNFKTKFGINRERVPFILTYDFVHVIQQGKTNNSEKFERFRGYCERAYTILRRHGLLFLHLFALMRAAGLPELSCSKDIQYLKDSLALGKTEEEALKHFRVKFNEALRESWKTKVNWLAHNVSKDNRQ

[12] = target: Phosphatidylinositol 3-kinase catalytic subunit type 3 (Homo sapiens, UniProt Q8NEB9); assay: Inhibition of PI3KC3 (unknown origin) by ADP-GLO assay; how it was run: as §1
Sequence of Phosphatidylinositol 3-kinase catalytic subunit type 3 (Q8NEB9 whole entry, the tested form may be a part): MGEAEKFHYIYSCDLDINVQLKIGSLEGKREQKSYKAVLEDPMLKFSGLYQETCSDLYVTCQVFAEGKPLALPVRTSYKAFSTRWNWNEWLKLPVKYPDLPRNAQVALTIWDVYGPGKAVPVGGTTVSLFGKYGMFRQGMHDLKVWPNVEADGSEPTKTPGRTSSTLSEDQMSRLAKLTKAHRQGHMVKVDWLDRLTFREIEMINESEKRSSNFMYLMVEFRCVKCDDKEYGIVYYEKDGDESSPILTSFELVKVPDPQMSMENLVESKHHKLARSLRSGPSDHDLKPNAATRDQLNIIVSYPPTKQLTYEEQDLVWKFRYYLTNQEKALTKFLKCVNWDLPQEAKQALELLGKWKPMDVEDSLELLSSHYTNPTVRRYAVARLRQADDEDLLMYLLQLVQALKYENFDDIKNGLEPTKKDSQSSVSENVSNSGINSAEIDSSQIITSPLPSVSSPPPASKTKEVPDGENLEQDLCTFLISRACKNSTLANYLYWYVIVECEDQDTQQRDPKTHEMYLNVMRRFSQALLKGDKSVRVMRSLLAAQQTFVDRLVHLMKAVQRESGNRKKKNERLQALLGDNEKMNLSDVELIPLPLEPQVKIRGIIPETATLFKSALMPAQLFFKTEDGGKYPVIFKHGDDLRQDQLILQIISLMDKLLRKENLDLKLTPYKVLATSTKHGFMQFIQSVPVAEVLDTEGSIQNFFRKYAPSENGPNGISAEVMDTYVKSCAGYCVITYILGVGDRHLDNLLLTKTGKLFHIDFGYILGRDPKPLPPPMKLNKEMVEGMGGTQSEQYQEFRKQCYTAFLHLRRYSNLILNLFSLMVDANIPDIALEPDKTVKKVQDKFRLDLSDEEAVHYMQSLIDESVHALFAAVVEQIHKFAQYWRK

[13] = target: Phosphatidylinositol 4-phosphate 3-kinase C2 domain-containing subunit alpha (Homo sapiens, UniProt O00443); assay: Inhibition of PI3KC2A (unknown origin) by ADP-GLO assay; how it was run: as §1
Sphingosine kinase 2 = target: T3, Sphingosine kinase 2 (Homo sapiens, UniProt Q9NRA0); assay: Inhibition of SPHK2 (unknown origin) by ADP-GLO assay; how it was run: as §1
T3 sequence (Q9NRA0 whole entry): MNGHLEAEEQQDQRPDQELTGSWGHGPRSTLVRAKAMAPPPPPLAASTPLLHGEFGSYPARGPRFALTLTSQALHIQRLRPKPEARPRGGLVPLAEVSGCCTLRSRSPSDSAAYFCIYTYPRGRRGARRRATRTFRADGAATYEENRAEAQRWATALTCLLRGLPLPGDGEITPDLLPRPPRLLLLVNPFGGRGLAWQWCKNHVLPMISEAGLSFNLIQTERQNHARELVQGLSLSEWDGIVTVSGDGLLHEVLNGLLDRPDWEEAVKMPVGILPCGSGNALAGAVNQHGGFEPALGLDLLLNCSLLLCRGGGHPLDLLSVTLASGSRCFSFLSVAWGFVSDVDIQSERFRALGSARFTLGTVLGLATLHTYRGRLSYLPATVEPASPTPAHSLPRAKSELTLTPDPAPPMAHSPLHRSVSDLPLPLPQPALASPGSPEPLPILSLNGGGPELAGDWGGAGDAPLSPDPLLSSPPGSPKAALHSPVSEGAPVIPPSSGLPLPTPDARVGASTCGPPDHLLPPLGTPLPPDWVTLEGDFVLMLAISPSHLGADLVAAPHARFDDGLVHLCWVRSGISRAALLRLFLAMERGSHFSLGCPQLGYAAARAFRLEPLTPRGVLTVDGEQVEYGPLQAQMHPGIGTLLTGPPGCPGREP

Structure (SMILES) | GI50 (SK-OV-3) [nM] | inhibition [1] | inhibition [2] | GI50 (MCF7) [nM] | Activity [3] | IC50 [4] [nM] | Activity (Mus musculus [5]) | IC50 [6] [nM] | inhibition [7] | IC50 [8] [nM] | IC50 (Sphingosine kinase 1) [nM] | PPB (Plasma) | Activity (Mus musculus [9]) | IC50 [10] [nM] | IC50 [11] [nM] | IC50 [12] [nM] | IC50 [13] [nM] | IC50 (Sphingosine kinase 2) [nM]
CS(=O)(=O)N1CCN(Cc2cc3nc(-c4cccc5[nH]ncc45)nc(N4CCOCC4)c3s2)CC1 [PICTILISIB] | 148 | Active | inactive | 70.2 |  |  |  |  |  |  |  |  |  |  |  |  |  | 
CC(C)=CC(=O)CCC(=O)N1CCN(Cc2cc3nc(-c4cccc5[nH]ncc45)nc(N4CCOCC4)c3s2)CC1 | 77.6 |  |  | 54.7 | inactive | > 1000 | Active | 166 | Active | > 1000 | > 1000 | Not Active | Active | 240 | 3020 | > 1000 | > 1000 | > 1000
